# According to the M2OR odorant receptor database:
# Molecular target: T1, OR1G1 (Homo sapiens) (UniProt P47890)
# T1 sequence (whole entry): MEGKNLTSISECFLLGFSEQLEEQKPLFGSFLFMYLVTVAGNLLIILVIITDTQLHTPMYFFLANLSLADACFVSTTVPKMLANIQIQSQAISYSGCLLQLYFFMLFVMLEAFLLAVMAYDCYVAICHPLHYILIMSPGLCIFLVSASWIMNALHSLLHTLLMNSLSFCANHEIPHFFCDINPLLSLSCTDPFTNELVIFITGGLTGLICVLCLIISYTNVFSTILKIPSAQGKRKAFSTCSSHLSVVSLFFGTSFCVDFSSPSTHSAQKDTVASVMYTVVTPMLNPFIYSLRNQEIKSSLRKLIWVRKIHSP
# Conditions: stereoisomer not certain
# Summary of the method: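 Transient luciferase assays in mammalian cell lines were common, though methods varied by source. The values come from published papers and their supplementary material, with extra details from the original authors when needed. Responsive refers to a measured signal the original authors judged statistically different from baseline, and non-responsive (inactive) to the remainder.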
# 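Also: active if original authors judged signal statistically different from baseline.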
row,Structure (SMILES),odorant receptor agonist call
1,CCCCCCCCCCC(C)=O,inactive
2,CCCCCCC(=O)[O-].[H+],inactive
3,CCCC(=O)OCC,active
4,CC=Cc1ccc(OC)cc1,active
5,CCCCCC1COCCC1OC(C)=O (stereo not drawn),inactive
6,CCCCCCCCCC(=O)OCC,active
7,CCCCCCCCO,active
8,CCC(=O)O,inactive
9,COC1CC2CC1C1CC(C=O)CC21 (stereo not drawn),inactive
10,OCc1ccccc1,active
11,CC(=O)OCCC(C)C,active
12,CC(=O)CCC=C(C)C,inactive
13,CC1=CCC2CC1C2(C)C (stereo not drawn),inactive
14,CC12CCC(CC1=O)C2(C)C (stereo not drawn),active
15,CCCCCCCCCO,active
16,C=CCOC(=O)COCCC(C)C,inactive
17,CCCCCCCCCCCC(=O)O,inactive

row,Structure (SMILES),odorant receptor agonist call
1,CCCCC(O)CCC (stereo not drawn),active
2,COc1ccc(C)cc1,inactive
3,CCCCCCCCCCO,active
4,CCCCCCCCCC(=O)[O-].[H+],active
5,CCCCCCC(=O)CC,active
6,O=C(O)C=Cc1ccccc1,inactive
7,CCCCCCC1CCC(=O)O1 (stereo not drawn),active
8,CCCCCCCO,active
9,CCCCCCC(=O)OC,inactive
10,CCCCCCCC(=O)OCC,active
11,c1ccc2ncccc2c1,active
12,CC(C)=CCCC(C)=CCO,active
13,CC(C)CCCC(C)(C)O,inactive
14,CC(C)=CCCC(C)=CC#N,inactive
15,Cc1ccc(C(C)C)cc1O,inactive
16,Cc1cnccn1,active
